Key:
Rattus norvegicus [1] = assay: Biodistribution in Sprague-Dawley rat pontine reticular nucleus at 23 MBq, iv after 60 mins by microPET imaging/CT study; format: ADME, organism-based; details: in vivo, 1 h
In short: (§1)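 Sprague-Dawley rats under isoflurane (1.5–2.5%) in oxygen received 23 MBq radiotracer (0.2 mL saline) via tail vein. Blocking animals were pre-injected with haloperidol (0.2 mL, 1 mg/kg) 5 min before the tracer. MicroPET emission was acquired for 30 min starting 60 min post-injection, followed by a 5 min CT scan; images were summed over 60–90 min.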

Spleen = assay: Biodistribution in ICR mouse spleen at 370 kBq, iv after 60 mins by gamma-counting analysis in presence of haloperidol relative to control; format: ADME, organism-based; details: in vivo, 1 h
In short: (§2)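 Male ICR mice, n = 5 per group, received saline (0.1 mL) or haloperidol (0.1 mL, 1.0 mg/kg) via tail vein 5 min before the radiotracer (370 kBq, 0.1 mL, iv). Killed by decapitation at 60 min. Tissues were excised, weighed and gamma-counted. Values are % ID/g (stomach as % ID/organ) and percent change versus saline controls, compared by two-tailed independent Student's t test, p ≤ 0.05.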

Liver = assay: Biodistribution in ICR mouse liver at 370 kBq, iv after 30 mins by gamma-counting analysis; format: ADME, organism-based; details: in vivo, 0.5 h
In short: (§3)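 Male ICR mice (n = 5 per group) got 370 kBq tracer in 0.1 mL saline by iv injection. They were decapitated at 2, 30, 60 or 120 min, and organs were weighed and γ-counted. %ID/g was found against diluted aliquots of the injected dose, decay-corrected, and given as mean ± SD.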

Intestine [2] = assay: Biodistribution in ICR mouse intestine assessed per organ at 370 kBq, iv after 120 mins by gamma-counting analysis; format: ADME, organism-based; details: in vivo, 2 h
In short: (§4)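 Male ICR mice (n = 5) got 370 kBq iv in 0.1 mL saline and were decapitated at 2, 30, 60 or 120 min. Whole intestine was γ-counted and expressed as percent injected dose per organ, decay-corrected, mean ± SD.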

Lung [3] = assay: Biodistribution in ICR mouse lung at 370 kBq, iv after 120 mins by gamma-counting analysis; format: ADME, organism-based; details: in vivo, 2 h; in short: as §3
Muscle tissue [4] = assay: Biodistribution in ICR mouse muscle at 370 kBq, iv after 30 mins by gamma-counting analysis; format: ADME, organism-based; details: in vivo, 0.5 h
In short: (§5)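 Male ICR mice, n = 5 per time point, given the radiotracer in saline (370 kBq, 0.1 mL) by intravenous injection. Killed by decapitation at 2, 30, 60 or 120 min. Organs were excised, weighed and gamma-counted with decay correction. Uptake is expressed as % injected dose per gram of wet tissue against diluted standards of the injected material; stomach and intestine are expressed as % injected dose per organ. Mean ± SD.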

Intestine [5] = assay: Biodistribution in ICR mouse intestine assessed per organ at 370 kBq, iv after 60 mins by gamma-counting analysis; format: ADME, organism-based; details: in vivo, 1 h; in short: as §4
Blood [6] = assay: Biodistribution in ICR mouse blood at 370 kBq, iv after 60 mins by gamma-counting analysis; format: ADME, organism-based; details: in vivo, 1 h; in short: as §3
Nucleic Acid = assay: Ratio of drug uptake in Sprague-Dawley rat frontal cortex to cerebellum at 12.2 MBq, iv after 60 mins by autoradiography; format: ADME, organism-based; details: in vivo, 1 h
Rattus norvegicus [7] = assay: Biodistribution in Sprague-Dawley rat pontine reticular nucleus at 23 MBq, iv after 60 mins by microPET imaging/CT study in presence of haloperidol; format: ADME, organism-based; details: in vivo, 1 h; in short: as §1
Heart [8] = assay: Biodistribution in ICR mouse heart at 370 kBq, iv after 2 mins by gamma-counting analysis; format: ADME, organism-based; details: in vivo; in short: as §3
Muscle tissue [9] = assay: Biodistribution in ICR mouse muscle at 370 kBq, iv after 60 mins by gamma-counting analysis in presence of haloperidol relative to control; format: ADME, organism-based; details: in vivo, 1 h; in short: as §2
[10] = Ratio of drug uptake from ICR mouse brain to blood after 120 mins; format: ADME, tissue-based; details: brain and blood
[11] = Ratio of drug uptake from ICR mouse brain to blood after 30 mins; format: ADME, tissue-based; details: brain and blood
Intestine [12] = assay: Biodistribution in ICR mouse intestine assessed per organ at 370 kBq, iv after 2 mins by gamma-counting analysis; format: ADME, organism-based; details: in vivo; in short: as §4
Lung [13] = assay: Biodistribution in ICR mouse lung assessed as reduction in radiotracer uptake at 370 kBq, iv after 60 minutes by gamma-counting analysis in presence of SA4503 relative to control; format: ADME, organism-based; design: scale not given: the % may be the effect or the level left; details: in vivo, 1 h
In short: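 Male ICR mice got saline or SA4503 (0.1 mL; 2, 5, 10 or 2.2 μmol/kg) via tail vein 5 min before 370 kBq tracer (0.1 mL) iv. They were decapitated at 60 min and tissues γ-counted. Percent change was taken against saline controls, with two-tailed Student's t test, p ≤ 0.05.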

Heart [14] = assay: Biodistribution in ICR mouse heart at 370 kBq, iv after 60 mins by gamma-counting analysis; format: ADME, organism-based; details: in vivo, 1 h; in short: as §3
[15] = Drug uptake in Sprague-Dawley rat lateral ventricle at 12.2 MBq, iv after 60 mins by autoradiography; format: ADME, organism-based; details: in vivo, 1 h
In short: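 [¹⁸F]-labelled tracer (0.2 mL, 12.2 MBq) given intravenously to conscious Sprague-Dawley rats (n = 3). Each rat was killed by cervical dislocation 60 min after injection. The brain was removed and frozen in liquid nitrogen, and 20 μm coronal sections were cut on a cryostat for ex vivo autoradiography of regional radioactivity.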

Brain [16] = assay: Biodistribution in ICR mouse brain at 370 kBq, iv after 30 mins by gamma-counting analysis; format: ADME, organism-based; details: in vivo, 0.5 h; in short: as §3
Brain [17] = assay: Biodistribution in ICR mouse brain at 370 kBq, iv after 2 mins by gamma-counting analysis; format: ADME, organism-based; details: in vivo; in short: as §3
Midbrain = assay: Biodistribution in Sprague-Dawley rat midbrain at 23 MBq, iv after 60 mins by microPET imaging/CT study in presence of haloperidol; format: ADME, organism-based; details: in vivo, 1 h; in short: as §1
Bone [18] = assay: Biodistribution in ICR mouse bone at 370 kBq, iv after 30 mins by gamma-counting analysis; format: ADME, organism-based, Bone element; details: in vivo, 0.5 h; in short: as §3
Lung [19] = assay: Biodistribution in ICR mouse lung at 370 kBq, iv after 60 mins by gamma-counting analysis in presence of haloperidol relative to control; format: ADME, organism-based; details: in vivo, 1 h; in short: as §2
Kidney [20] = assay: Biodistribution in ICR mouse kidney at 370 kBq, iv after 60 mins by gamma-counting analysis; format: ADME, organism-based; details: in vivo, 1 h; in short: as §3
Brain [21] = assay: Biodistribution in ICR mouse brain at 370 kBq, iv after 60 mins by gamma-counting analysis in presence of haloperidol relative to control; format: ADME, organism-based; details: in vivo, 1 h
In short: (§6)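 Male ICR mice (n = 5) got saline or haloperidol (0.1 mL, 1.0 mg/kg) via tail vein 5 min before 370 kBq tracer iv. Tissues were taken 60 min later and γ-counted as %ID/g (intestine as %ID/organ). Control and blocked groups were compared by two-tailed independent Student's t test, p ≤ 0.05.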

Muscle tissue [22] = assay: Biodistribution in ICR mouse muscle at 370 kBq, iv after 120 mins by gamma-counting analysis; format: ADME, organism-based; details: in vivo, 2 h; in short: as §5
Blood [23] = assay: Biodistribution in ICR mouse blood at 370 kBq, iv after 60 mins by gamma-counting analysis in presence of haloperidol relative to control; format: ADME, organism-based; details: in vivo, 1 h; in short: as §6
Bone [24] = assay: Biodistribution in ICR mouse bone at 370 kBq, iv after 120 mins by gamma-counting analysis; format: ADME, organism-based, Bone element; details: in vivo, 2 h; in short: as §3
Kidney [25] = assay: Biodistribution in ICR mouse kidney at 370 kBq, iv after 120 mins by gamma-counting analysis; format: ADME, organism-based; details: in vivo, 2 h; in short: as §3

Drug uptake (Spleen) | Drug uptake (Liver) | Drug uptake (Intestine [2]) | Drug uptake (Lung [3]) | Drug uptake (Muscle tissue [4]) | Drug uptake (Intestine [5]) | Drug uptake (Blood [6]) | Drug uptake (Heart [8]) | Drug uptake (Muscle tissue [9]) | Kp at 2 h [10] | Kp at 0.5 h [11] | Drug uptake (Intestine [12]) | Drug uptake (Heart [14]) | Drug uptake (Brain [16]) | Drug uptake (Brain [17]) | Drug uptake (Bone [18]) | Drug uptake (Lung [19]) | Drug uptake (Kidney [20]) | Drug uptake (Brain [21]) | Drug uptake (Muscle tissue [22]) | further results | SMILES
5% | 15.3 % ID/g | 7.17 %ID | 16.2 % ID/g | 4.59 % ID/g | 7.81 %ID | 0.8 % ID/g | 21.71 % ID/g | -20% | 7.5 | 12.9 | 6.62 %ID | 10.74 % ID/g | 9.32 % ID/g | 8.07 % ID/g | 3.3 % ID/g | -76% | 10.87 % ID/g | -58% | 4.01 % ID/g | Drug uptake (Rattus norvegicus [1]): Active; Ratio (Nucleic Acid): 1.5; Drug uptake (Rattus norvegicus [7]): Active; Activity (Lung [13]): 71%; Drug uptake [15]: Active; Drug uptake (Midbrain): Active; Drug uptake (Blood [23]): 352%; Drug uptake (Bone [24]): 6.13 % ID/g; Drug uptake (Kidney [25]): 9.55 % ID/g | [18F]CCOc1ccc(CN2CCC3(CC2)OCc2ccccc23)cc1
-32% | 8.67 % ID/g | 4.04 %ID | 3.16 % ID/g | 2.42 % ID/g | 4.68 %ID | 3.35 % ID/g | 7.69 % ID/g | 17% | 1.1 | 1.8 | 6.21 %ID | 3.43 % ID/g | 5.2 % ID/g | 5.79 % ID/g | 4.1 % ID/g | 6% | 4.37 % ID/g | -16% | 2.62 % ID/g | Drug uptake (Blood [23]): 17%; Drug uptake (Bone [24]): 5.28 % ID/g; Drug uptake (Kidney [25]): 3.96 % ID/g | [18F]CCOCCOCCOc1ccc(CN2CCC3(CC2)OCc2ccccc23)cc1

— ChEMBL document CHEMBL2346503, “Synthesis and evaluation of novel (18)F-labeled spirocyclic piperidine derivatives as σ1 receptor ligands for positron emission tomography imaging” (J Med Chem, 2013)
